Experimental findings from ChEMBL document CHEMBL1649373, “Candimine-induced cell death of the amitochondriate parasite Trichomonas vaginalis” (2010) are described below.

Experiment [1] deals with Trichomonas vaginalis. Briefly: Cytotoxicity against Trichomonas vaginalis TV-VP60 at 50 uM after 24 hrs by trypan blue exclusion assay. It counts as functional.
Experiment [2] has as its system Trichomonas vaginalis. Briefly: Cytotoxicity against Trichomonas vaginalis TV-VP60 at 2.5 uM to 1 mM after 24 hrs by trypan blue exclusion assay. It counts as functional, organism-based. In outline:
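Dose-response run on 5.0 × 10^5 TV-VP60 trophozoites/mL (fresh clinical isolate), concentrations 2.5 to 1000 µM, 24 h exposure, viable trophozoites counted. Vehicle control included; metronidazole 50 µM used as positive control.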

For experiment [3], the system named is Trichomonas vaginalis. The experiment in a line: Growth inhibition of Trichomonas vaginalis TV-VP60 at 250 uM using initial inoculum of 1.0 x 10^5 trophozoites/mL. It counts as functional, organism-based. In outline: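 Kinetic growth curve of TV-VP60 trophozoites with 250 µM present, starting from initial inocula of 1.0 × 10^5 or 5.0 × 10^4 trophozoites/mL. Untreated parasites served as control.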

Experiment [4] deals with Trichomonas vaginalis. Briefly: Growth inhibition of Trichomonas vaginalis TV-VP60 at 250 uM using initial inoculum of 5 x 10^5 trophozoites/mL. It counts as functional, organism-based.
Experiment [5] has as its system Trichomonas vaginalis. The experiment in a line: Growth inhibition of Trichomonas vaginalis TV-VP60 at 250 uM treated followed by washout measured after 12 hrs growth period. It counts as functional, organism-based. In outline:
(§1)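 TV-VP60 trophozoites treated with 250 µM for 12 or 24 h, centrifuged, and the pellet reinoculated into fresh medium without alkaloid. Growth was then followed as a kinetic curve. Untreated trophozoites went through the same procedure for comparison.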

Experiment [6] has as its system Trichomonas vaginalis. The experiment in a line: Growth inhibition of Trichomonas vaginalis TV-VP60 at 250 uM treated followed by washout measured after 48 hrs growth period. It counts as functional, organism-based. In outline: as §1
For experiment [7], the system named is Trichomonas vaginalis. The experiment in a line: Induction of striking morphological alteration in Trichomonas vaginalis TV-VP60 assessed as loss of original shape of parasites with some fissures on the surface at 250 uM after 6 hrs by scanning electron microscopic analysis. It counts as functional, organism-based. In outline: (§2)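 Surface morphology of TV-VP60 trophozoites exposed to 250 µM for 6 h and 24 h was examined by scanning electron microscopy.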

Experiment [8] has as its system Trichomonas vaginalis. The experiment in a line: Induction of striking morphological alteration in Trichomonas vaginalis TV-VP60 assessed as loss of original shape of parasites with some fissures on the surface at 250 uM after 24 hrs by scanning electron microscopic analysis. It counts as functional, organism-based. In outline:
as §2

In experiment [9] the test system is Trichomonas vaginalis. Briefly: Induction of striking morphological alteration in Trichomonas vaginalis TV-VP60 assessed as loss of original shape of parasites with some fissures on the surface at 250 uM by scanning electron microscopic analysis. It counts as functional, organism-based. To be noted: TDE = time-dependent effect. In outline:
as §2

The test system of experiment [10] is Trichomonas vaginalis. The experiment in a line: Induction of striking morphological alteration in Trichomonas vaginalis TV-VP60 assessed as pseudocysts at flagella internalization stage at 5 uM after 24 hrs by scanning electron microscopic analysis. It counts as functional, organism-based.
Experiment [11] relates to Trichomonas vaginalis. Briefly: Induction of striking morphological alteration in Trichomonas vaginalis TV-VP60 assessed as large peripheral vacuoles between plasma membrane and cytoplasm at 250 uM after 24 hrs by transmission electron microscopic analysis. It counts as functional, organism-based.
For experiment [12], the system named is Trichomonas vaginalis. Briefly: Induction of striking morphological alteration in Trichomonas vaginalis TV-VP60 assessed as striate vacuolization close to nucleus at 250 uM after 24 hrs by transmission electron microscopic analysis. It counts as functional, organism-based.
Experiment [13] relates to Trichomonas vaginalis. Briefly: Induction of striking morphological alteration in Trichomonas vaginalis TV-VP60 assessed as hydrogenosomes on autophagic vacuoles at 250 uM after 24 hrs by transmission electron microscopic analysis. It counts as functional, organism-based.
The test system of experiment [14] is Trichomonas vaginalis. Briefly: Induction of striking morphological alteration in Trichomonas vaginalis TV-VP60 assessed as change in size of hydrogenosomes at 250 uM after 6 to 24 hrs by transmission electron microscopic analysis. It counts as functional, organism-based.
Experiment [15] relates to Trichomonas vaginalis. The experiment in a line: Induction of striking morphological alteration in Trichomonas vaginalis TV-VP60 assessed as change in shape of hydrogenosomes at 250 uM after 6 to 24 hrs by transmission electron microscopic analysis. It counts as functional, organism-based.
Experiment [16] has as its system Trichomonas vaginalis. The experiment in a line: Induction of striking morphological alteration in Trichomonas vaginalis TV-VP60 assessed as change in intracellular localization of hydrogenosomes at 250 uM after 6 to 24 hrs by transmission electron microscopic analysis. It counts as functional, organism-based.
The subject of experiment [17] is Trichomonas vaginalis. Briefly: Induction of striking morphological alteration in Trichomonas vaginalis TV-VP60 assessed as effect on golgi apparatus at 250 uM after 6 hrs by transmission electron microscopic analysis. It counts as functional, organism-based.
Experiment [18] concerns Trichomonas vaginalis. Briefly: Induction of striking morphological alteration in Trichomonas vaginalis TV-VP60 assessed as degenerated cytoplasm matrix at 250 uM after 24 hrs by transmission electron microscopic analysis. It counts as functional, organism-based.
For experiment [19], the system named is Trichomonas vaginalis. The experiment in a line: Induction of striking morphological alteration in Trichomonas vaginalis TV-VP60 assessed as formation of multinucleated cells at 250 uM after 24 hrs by transmission electron microscopic analysis. It counts as functional, organism-based.
In experiment [20] the test system is Trichomonas vaginalis. Briefly: Induction of striking morphological alteration in Trichomonas vaginalis TV-VP60 assessed as abnormal shape of nucleus at 250 uM after 24 hrs by transmission electron microscopic analysis. It counts as functional, organism-based.
Experiment [21] relates to Trichomonas vaginalis. The experiment in a line: Induction of striking morphological alteration in Trichomonas vaginalis TV-VP60 assessed as effect on endoplasmic reticulum at 250 uM after 6 hrs by transmission electron microscopic analysis. It counts as functional, organism-based.
Experiment [22] deals with Trichomonas vaginalis. The experiment in a line: Induction of striking morphological alteration in Trichomonas vaginalis TV-VP60 assessed as elongated nucleus at 250 uM after 24 hrs by transmission electron microscopic analysis. It counts as functional, organism-based.
In experiment [23] the test system is Trichomonas vaginalis. The experiment in a line: Cell cycle arrest in Trichomonas vaginalis TV-VP60 assessed as accumulation at G1 phase at 250 uM after 6 hrs using Annexin V FITC and propidium iodide staining by flow cytometry relative to control. It counts as functional. In outline: (§3)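 TV-VP60 trophozoites (fresh clinical isolate) exposed to 250 µM for 6 h or 24 h; cell-cycle distribution measured by flow cytometry and compared with untreated trophozoites.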
A general note: In flow cytometry, cells or beads pass a laser one at a time.

The test system of experiment [24] is Trichomonas vaginalis. Briefly: Cell cycle arrest in Trichomonas vaginalis TV-VP60 assessed as accumulation at S phase at 250 uM after 6 hrs using Annexin V FITC and propidium iodide staining by flow cytometry relative to control. It counts as functional. In outline:
as §3

For experiment [25], the system named is Trichomonas vaginalis. The experiment in a line: Cell cycle arrest in Trichomonas vaginalis TV-VP60 assessed as accumulation at G2 phase at 250 uM after 6 hrs using Annexin V FITC and propidium iodide staining by flow cytometry relative to control. It counts as functional. In outline: as §3
Experiment [26] has as its system Trichomonas vaginalis. The experiment in a line: Cell cycle arrest in Trichomonas vaginalis TV-VP60 assessed as accumulation at G1 phase at 250 uM after 24 hrs using Annexin V FITC and propidium iodide staining by flow cytometry relative to control. It counts as functional. In outline: as §3
In experiment [27] the test system is Trichomonas vaginalis. Briefly: Cell cycle arrest in Trichomonas vaginalis TV-VP60 assessed as accumulation at S phase at 250 uM after 24 hrs using Annexin V FITC and propidium iodide staining by flow cytometry relative to control. It counts as functional. In outline: as §3
The subject of experiment [28] is Trichomonas vaginalis. The experiment in a line: Cell cycle arrest in Trichomonas vaginalis TV-VP60 assessed as accumulation at G2 phase at 250 uM after 24 hrs using Annexin V FITC and propidium iodide staining by flow cytometry relative to control. It counts as functional. In outline:
as §3

In experiment [29] the test system is Trichomonas vaginalis. The experiment in a line: Induction of vacuolization formation in Trichomonas vaginalis TV-VP60 at 250 uM after 6 to 24 hrs by flow cytometry. It counts as functional, organism-based. In outline: (§4)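 TV-VP60 trophozoites exposed to 250 µM for 6 h and 24 h. Cell size and granularity were read by flow cytometry, with granularity taken as the vacuolization rate.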

Experiment [30] has as its system Trichomonas vaginalis. Briefly: Effect on alteration in size of trophozoites in Trichomonas vaginalis TV-VP60 at 250 uM after 6 to 24 hrs by flow cytometry. It counts as functional, organism-based. In outline: as §4
The subject of experiment [31] is Trichomonas vaginalis. The experiment in a line: Induction of apoptosis in Trichomonas vaginalis TV-VP60 assessed as formation of apoptotic bodies at 250 uM after 6 to 24 hrs by flow cytometry. It counts as functional, organism-based.
In experiment [32] the test system is Trichomonas vaginalis. Briefly: Induction of apoptosis in Trichomonas vaginalis TV-VP60 assessed as DNA fragmentation at 250 uM after 6 to 24 hrs by agarose gel electrophoresis. It counts as functional, organism-based. In outline: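 Genomic DNA from TV-VP60 trophozoites treated with 250 µM for 6 h and 24 h was analysed by electrophoresis alongside untreated parasites.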

In experiment [33] the test system is Trichomonas vaginalis. Briefly: Induction of phosphatidylserine exposure in Trichomonas vaginalis TV-VP60 at 250 uM after 6 to 24 hrs by Annexin V-FITC staining. It counts as functional, organism-based.

Structures are written as SMILES. The source made the active and inactive calls. The rule behind the calls is not given here.

The compound `Cc1ncc([N+](=O)[O-])n1CCO` [METRONIDAZOLE] returned an Activity in experiment [1] of 100%.

Turning to `COc1c2c(cc3c1C(=O)O[C@H]1[C@@H]3[C@H]3C(=C[C@@H]1O)CCN3C)OCO2` [CANDIMINE], the outcome in [2], in [7], in [8], in experiment [10], in experiment [11] and in experiment [12] was Active. Further, the outcome in experiment [13], in experiment [14], in experiment [15], in [16], in experiment [20] and in experiment [22] was Active. Moreover, the outcome in experiment [29] was Active. Moreover, the “growth inhibition (GI)” value in [3] and in experiment [4] was “Active” throughout. Moreover, the “growth inhibition (GI)” value in [5] and in experiment [6] was “inactive” in each case. In addition, the Activity result in [9] was “tde”; in [23], 34.39%; in [24], 19.89%; in [25], 44.2%; in [26], 22.66%; in experiment [27] it was 19.49%. Further, in experiment [28], the Activity was found to be 58.97%. Also, the outcome in experiment [17], in experiment [18], in experiment [19], in experiment [21], in experiment [30] and in experiment [31] was inactive. In addition, the result in [32] and in experiment [33] was inactive.
